RORA inh – inhibitors of human nuclear receptor RORA. CHO-K1 Gal4-RORA LBD luciferase reporter, luminescence. 0.43% of 65,000 active. inhibition, % at 10 µM. P35398;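 active = inhibition above the mean of all tested compounds plus 3 SD, cut at about 52% in these data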
Target sequence (P35398 whole entry, looked up, the tested form may be a part): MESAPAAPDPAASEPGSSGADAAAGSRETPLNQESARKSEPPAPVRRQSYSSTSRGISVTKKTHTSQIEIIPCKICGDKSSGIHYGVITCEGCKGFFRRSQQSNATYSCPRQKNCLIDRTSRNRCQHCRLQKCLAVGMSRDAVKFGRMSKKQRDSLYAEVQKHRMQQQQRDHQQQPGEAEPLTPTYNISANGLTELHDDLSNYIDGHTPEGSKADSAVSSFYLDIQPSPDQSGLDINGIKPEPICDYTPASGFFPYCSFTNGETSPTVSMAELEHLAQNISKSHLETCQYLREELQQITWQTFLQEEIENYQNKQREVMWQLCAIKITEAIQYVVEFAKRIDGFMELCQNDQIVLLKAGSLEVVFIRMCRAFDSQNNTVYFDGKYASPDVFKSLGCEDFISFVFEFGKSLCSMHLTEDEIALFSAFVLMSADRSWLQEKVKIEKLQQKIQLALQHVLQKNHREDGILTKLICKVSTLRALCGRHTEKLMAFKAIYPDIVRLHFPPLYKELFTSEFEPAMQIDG
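Test system – CHO-K1 Gal4-RORA LBD luciferase reporter cells · Schedule – 20 h at 37 °C · Signal – luminescence from basal luciferase reporter expression · Measure – percent inhibition of basal reporter luminescence, control-normalized · Control set – -RORA mock-transfected DMSO wells 100%, +RORA DMSO wells 0%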
Large screens that a line does not name were inactive. The sample as a whole holds a higher share of hits than the screen did.

O=C(NCCc1cccc(F)c1)[C@@H]1CSC2c3ccccc3C(=O)N21 (stereo partly specified)	none
Cc1cccc(NC(=O)CSc2nnc(-c3ccc(S(=O)(=O)N4CCOCC4)cc3)n2C)c1	none
O=S1(=O)C=C(Sc2nnc(-c3ccccc3)o2)c2ccccc21	RORA inh 80
O=C(O)c1ccccc1C(=O)Nc1ccccn1	none
CCOC(=O)c1[nH]c(C)c(C(=O)Nc2ccccc2C)c1C	none
Oc1c(CN2CCCCC2)cc(COCc2ccccc2)c2cccnc12	RORA inh 53
Cc1cc(C)c(C)c(S(=O)(=O)NCc2cccnc2)c1C	none
CCCc1ccc(-c2ccc(F)c(N)c2)nc1	RORA inh 69
CCOC(=O)c1c(C)[nH]c(C)c1C(=O)CSc1nnc(-c2ccncc2)n1C	none
c1ccc(-c2nnc(SCc3cn4ccsc4n3)o2)cc1	none
c1ccc(OCCCn2nnc(-c3ccc(N4CCOCC4)cc3)n2)cc1	none
COc1cc2c(cc1OC)CN(C(=O)COc1ccc(C)c(C)c1)CC2	none
Nc1ccc2oc(-c3cc(Br)ccc3Cl)nc2c1	RORA inh 58
CCCn1nnc(NC(=O)c2cc3ccccc3o2)n1	none
O=C(c1ccc(S(=O)(=O)N2CCOCC2)cc1)N1CCN=C1SCc1cccnc1	none
COc1ccc(/C=N\n2nnc3ccccc32)cc1	RORA inh 74
CCc1ccc(-c2nnn(CCC(=O)OC)n2)cc1	RORA inh 53
Cc1ccc(-c2ccc(/C=N/c3ncn[nH]3)o2)cc1Cl	none
O=S1(=O)C=C(Sc2nc3ccccc3s2)c2ccccc21	RORA inh 88
CC(=O)Nc1nc2cc3c(cc2s1)OCO3	none
Cc1ccc2nc(NC3=NCN(CCN4CCOCC4)CN3)nc(C)c2c1	none
CC(C)c1ccc(NC(=O)CSc2nc3c(c(=O)[nH]2)CCC3)cc1	none
Cc1cccc2cc3c(nc12)SC(=NCC1CCCO1)N(Cc1ccco1)C3 (stereo unspecified)	RORA inh 55
Cc1cc(C)nc(SC2=CS(=O)(=O)c3ccccc32)n1	RORA inh 65
Cc1cc(Nc2ccc(C)c(C)c2)n2nc(C)nc2n1	none
Cc1oc(-c2ccccc2F)nc1CN1CCC(C(=O)NCc2cccs2)CC1	none
CCOC(=O)C1=C(C)Nc2nc(SCC)[nH]c(=O)c2C1c1ccncc1 (stereo unspecified)	none
Cc1cc(C(=O)Nc2ccccn2)no1	none
Cn1c(NC(=O)C2c3ccccc3Oc3ccccc32)cc(=O)n(C)c1=O	none
Cc1noc(C)c1COC(=O)CCc1nc2ccccc2c(=O)[nH]1	none
Cn1c(=O)cc(OCCCC(=O)NCc2ccc3c(c2)OCO3)c2ccccc21	none
C=CCSc1nncn1/N=C/c1ccc(OC)cc1	none
CCSc1cc(C2C(C#N)=C(N)OC(C)=C2C(=O)OC)c(C)o1 (stereo unspecified)	none
Cc1ccc(S(=O)(=O)NCc2ccncc2)cc1	RORA inh 56
COc1ccc2[nH]c(=O)c3c(c2c1)OC(C)(C)C=C3	RORA inh 58
CCOC(=O)Cc1csc(NC(=O)CSc2nnc(-c3ccc(OC)cc3)n2C)n1	none
COC(=O)c1cc2ccsc2n1CC(=O)Nc1cc(Cl)ccc1OC	none
O=S(=O)(C/C(=C/CO)S(=O)(=O)c1ccccc1)c1ccccc1	RORA inh 89
CCc1ccc(-c2cn3nc(C)c(C)nc3n2)cc1	RORA inh 86
COc1ccc(N2CCN(CCCNC(=O)CC3Oc4ccc(C)cc4NC3=O)CC2)cc1 (stereo unspecified)	none
Oc1c(CN2CCN(c3ccccn3)CC2)cc(Cl)c2cccnc12	RORA inh 60
O=C(NCc1cccs1)c1noc2c1CCCC2	none
CCCCn1c(SCC(=O)N2CCN(c3ccccc3)CC2)nc2ccsc2c1=O	none
COc1ccc(NC(=O)c2cnc3ccccn3c2=O)cc1OC	none
O=C(Sc1nnc(-c2ccccc2)o1)N1c2ccccc2Sc2ccccc21	none
COc1ccc(C(NC(=O)C(C)(C)C)NC(=O)C(C)(C)C)cc1	none
Cc1nc2c(ccc3nc(NC(=O)c4ccc5c(c4)OCCO5)sc32)s1	none
Nc1c(Br)cc2oc(-c3ccccc3)nc2c1Br	none
CC(=O)N1CCc2cc(C(=O)CN3CCN(C(=O)c4ccco4)CC3)ccc21	none
COc1cc(-c2nnc(COc3ccc4ccccc4c3)o2)cc(OC)c1OC	none
CC1CCCCC1NS(=O)(=O)c1ccc(S(=O)(=O)NCc2ccncc2)cc1 (stereo unspecified)	RORA inh 69
CN1C=CC(=C2C(=O)c3ccccc3C2=O)C=C1	none
N#Cc1cn(CC(=O)O)c2ccccc12	none
CCCCOc1ccccc1NC(=O)CSc1nnnn1C(C)(C)C	none
COc1ccc2[nH]c(C)c(CN3CCC(C)CC3)c(=O)c2c1	none
O=c1oc2ccccc2n1CSc1nc2ccccc2s1	none
c1csc(CCNc2ncnc3sc4c(c23)CCC4)c1	RORA inh 72
CCCN1C=CC(=C2C(=O)c3ccccc3C2=O)C=C1	RORA inh 91
O=C(Nc1nc2cc3c(cc2s1)OCO3)C1=COCCO1	RORA inh 68
O=c1c2c3c(sc2nc2sc(C4CC4)nn12)CCCC3	none
CCOC(=O)C1=C(C)SC2=NS(=O)(=O)CCN21	none
CCc1ccccc1NC(=O)COC(=O)C1CC(=O)N(c2ccc(F)cc2)C1 (stereo unspecified)	none
O=S(=O)(NCc1ccc(Cl)cc1)c1cnc[nH]1	none
COc1cc(C2C3C(C)N(C)C(=O)N(C)C3N(C)C(=O)N2C)ccc1O (stereo unspecified)	none
Cc1ccccc1C(=O)Nc1ccc(Br)cn1	none
Cc1cccc2cc(COC(=O)C(C)C)c(=O)[nH]c12	none
CNc1nc2c(c(=O)[nH]c(=O)n2C)n1CCOC	none
COc1cc2c(cc1OC)CN(C(=O)CSc1nc(N)c(C#N)cc1C#N)CC2	none
CCCn1nnnc1SCC(=O)N(C(C)C)C(C)C	none
O=P(O)(CCc1ccccn1)CN1CCCCC1	none
CC(=O)NS(=O)(=O)c1ccc(NC(=O)CCC2CCCC2)cc1	none
CC1=CC(=C2C(=O)c3ccccc3C2=O)C=C(C)O1	none
CCc1ccc(NC(=O)CSc2nnc(Cc3cccn3C)n2-c2ccc(F)cc2)cc1	none
c1ccc(N2CCN(c3ccccc3)C2c2cccs2)cc1	none
OC1CCCCC1Sc1nc2ccccc2s1 (stereo unspecified)	none
COc1ccc(CCNC(=O)C2CCCN(C(=O)N(C)C)C2)c(OC)c1 (stereo unspecified)	none
Cc1ccc2nc(Nc3ccc4[nH]c(=O)[nH]c4c3)c(-n3nc(C)cc3C)nc2c1	none
O=C(c1cc2ccccc2o1)c1nc2c(n1O)CCCCC2	none
CCC(C)[C@H](N)c1nnc(SCc2cccc(F)c2)o1 (stereo partly specified)	none
COC(=O)/C=C/S(=O)(=O)c1ccc(NC(C)=O)cc1	none
O=C1Nc2cc(Cl)cnc2N2CCCC12 (stereo unspecified)	none
O=C(Nc1ccon1)c1cccc(C(F)(F)F)c1	none
Cc1ccc(C)c(-c2nc3cc(N)ccc3o2)c1	none
c1ccc(-c2nnc(N3CCN(c4ccccn4)CC3)c3ccccc23)cc1	none
CCN1C=CC(=C2C(=O)c3ccccc3C2=O)C=C1	RORA inh 67
CCC(C)(C)n1nnnc1C(c1ccc(N(C)C)cc1)N1CCN(C2CCCCC2)CC1 (stereo unspecified)	none
Cc1ccc(C(=O)/C=C/Nc2ccccn2)cc1	RORA inh 90
CSc1ccc(/C=N/n2nnnc2N)cc1	none
CCCCOCCCNC(=O)c1c(-c2ccccc2)noc1C	none
CC(=O)c1c(C)[nH]c(C(=O)Nc2ccc(C)cn2)c1C	RORA inh 73
O=C(NCCCn1ccnc1)c1cc(-c2cccs2)on1	none
COC(=O)c1cc(Br)c(=O)n(-c2ccc(OC)cc2)c1	none
O=C(Nc1ccc(Cc2ccncc2)cc1)c1ccco1	none
C=CCn1c(CCNC(=O)C(C)(C)C)nc2ccccc21	none
